Source: ChEMBL document CHEMBL1122721, “Synthesis and antiarrhythmic activity of new 1-[1-[2-[3-(alkylamino)-2-hydroxypropoxy]phenyl]vinyl]-1 H-imidazoles and related compounds” (J Med Chem, 1984)
Values joined by “and” are separate entries in the source; they are usually repeats but may differ in a detail not shown here. Equal entries are not always repeated.

Tests used:
Canis familiaris [1] = experiment: Effect on ischemic arrhythmias was studied in dogs. 3 mg/kg was injected intravenously and percent sinus beats before compound administration, was reported.; assay type: functional, Canis lupus familiaris; conditions: route intravenous
Summary of the method: (§1)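 Conscious dogs with ischemic ventricular arrhythmias persisting for 24 h after a glass bead was inserted into a coronary artery. Compound was given iv or orally. Lead II ECG recorded continuously by telemetry. Percent sinus beats taken before and after dosing, plus duration of effect (min).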

Mus musculus [2] = experiment: Compound was evaluated for ventricular tachycardia activity in perorally administered mice, 30 min before aconitine infusion, at a dose of 10 mg/kg; S=significant antiarrhythmic effect; assay type: functional, organism-based; parameters: dose 10 mg/kg; conditions: Heart
Summary of the method: (§2)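 Aconitine arrhythmia model in pentobarbital-anesthetized male mice (20-35 g). Test compound was given iv 3 min or po 30 min before continuous tail-vein infusion of aconitine (0.685 µg/min). Lead II ECG recorded; onset times of ventricular extrasystole (VES) and ventricular tachycardia (VT) were measured.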

Canis familiaris [3] = species on record: Canis familiaris; experiment: Duration of ischemic arrhythmias in dogs determined in minutes.
Mus musculus [4] = experiment: Compound was evaluated for ventricular tachycardia activity in intravenously administered mice, 3 min before aconitine infusion, at a dose of 3 mg/kg; S=significant antiarrhythmic effect; assay type: functional, organism-based; parameters: dose 3 mg/kg; conditions: Heart; summary of the method: as §2
[5] = Lethal dose in mice (LD50) (following i.v. dosing); conditions: mouse, in vivo, iv
Cavia porcellus = species on record: Cavia porcellus; experiment: Maximal follow rate showing the contractile frequencies of atria to electrical stimulation 10 min after incubation with right atria of guinea pig.; assay type: functional
Summary of the method: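 Isolated right atria driven by electrical stimulation (Dawes' method). Maximal follow rate, the highest contractile frequency the atria follow, measured as an index of refractory period 10 min after incubation with compound.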

[6] = biological target: Adrenergic receptor beta (Cavia porcellus); experiment: Beta adrenergic receptor blocking activity measured by the chronotropic effect was determined 1 hr after pretreatment of the right atria in guinea pig
Mus musculus [7] = experiment: Compound was evaluated for ventricular extrasystole, 30 min before aconitine infusion, at a dose of 10 mg/kg, perorally administered in mice; S=significant antiarrhythmic effect; assay type: functional, organism-based; parameters: dose 10 mg/kg; conditions: Heart; summary of the method: as §2
Canis familiaris [8] = experiment: Effect on ischemic arrhythmias was studied in dogs. 3 mg/kg was injected intravenously and percent sinus beats after compound administration, was reported.; assay type: functional, Canis lupus familiaris; conditions: route intravenous; summary of the method: as §1
[9] = biological target: Adrenergic receptor beta (Cavia porcellus); experiment: Beta adrenergic receptor blocking activity measured by the inotropic effect was determined 1 hr after pretreament of the right atria in guinea pig
Mus musculus [10] = experiment: Compound was evaluated for ventricular extrasystole activity, 3 min before aconitine infusion, at a dose of 3 mg/kg, intravenously administered in mice; S=significant antiarrhythmic effect; assay type: functional, organism-based; parameters: dose 3 mg/kg; conditions: Heart; summary of the method: as §2
Canis familiaris [11] = experiment: Effect on ischemic arrhythmias was studied in dogs, by glass bead method. 60 mg/kg was administered perorally and percent sinus beats before compound administration, was reported.; assay type: functional, Canis lupus familiaris; conditions: route oral; summary of the method: as §1
Mus musculus [12] = experiment: Compound was evaluated for ventricular tachycardia activity in intravenously administered mice, 3 min before aconitine infusion, at a dose of 10 mg/kg; S=significant antiarrhythmic effect; assay type: functional, organism-based; parameters: dose 10 mg/kg; conditions: Heart; summary of the method: as §2
Canis familiaris [13] = experiment: Effect on ischemic arrhythmias was studied in dogs. 10 mg/kg was injected intravenously and percent sinus beats before compound administration, was reported.; assay type: functional, Canis lupus familiaris; conditions: route intravenous; summary of the method: as §1
Canis familiaris [14] = experiment: Effect on ischemic arrhythmias was studied in dogs, by glass bead method. 60 mg/kg was administered perorally and percent sinus beats after compound administration, was reported.; assay type: functional, Canis lupus familiaris; conditions: route oral
Summary of the method: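 Conscious dogs; ventricular arrhythmias induced by inserting a glass bead into a coronary artery, with marked arrhythmias persisting for 24 h. Compound given orally. Lead II ECG recorded continuously by telemetry. Percent sinus beats measured before and after dosing, and duration of effect in min recorded.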

Mus musculus [15] = experiment: Compound was evaluated for ventricular extrasystole activity, 3 min before aconitine infusion, at a dose of 10 mg/kg, intravenously administered in mice; S=significant antiarrhythmic effect; assay type: functional, organism-based; parameters: dose 10 mg/kg; conditions: Heart; summary of the method: as §2
Mus musculus [16] = experiment: Compound was evaluated for ventricular tachycardia activity in perorally administered mice, 30 min before aconitine infusion, at a dose of 30 mg/kg; S=significant antiarrhythmic effect; assay type: functional, organism-based; parameters: dose 30 mg/kg; conditions: Heart; summary of the method: as §2
Canis familiaris [17] = experiment: Effect on ischemic arrhythmias was studied in dogs. 10 mg/kg was injected intravenously and percent sinus beats after compound administration, was reported.; assay type: functional, Canis lupus familiaris; conditions: route intravenous; summary of the method: as §1
Mus musculus [18] = experiment: Compound was evaluated for ventricular extrasystole, 30 min before aconitine infusion, at a dose of 30 mg/kg, perorally administered in mice; S=significant antiarrhythmic effect; assay type: functional, organism-based; parameters: dose 30 mg/kg; conditions: Heart; summary of the method: as §2
Mus musculus [19] = experiment: Compound was evaluated for ventricular extrasystole activity, 3 min before aconitine infusion, at a dose of 1 mg/kg, intravenously administered in mice; S=significant antiarrhythmic effect; assay type: functional, organism-based; parameters: dose 1 mg/kg; conditions: Heart; summary of the method: as §2
Mus musculus [20] = experiment: Compound was evaluated for ventricular tachycardia activity in intravenously administered mice, 3 min before aconitine infusion, at a dose of 1 mg/kg; S=significant antiarrhythmic effect; assay type: functional, organism-based; parameters: dose 1 mg/kg; conditions: Heart; summary of the method: as §2
Canis familiaris [21] = experiment: Effect on ischemic arrhythmias was studied in dogs, by glass bead method. 10 mg/kg was administered perorally and percent sinus beats before compound administration, was reported.; assay type: functional, Canis lupus familiaris; conditions: route oral; summary of the method: as §1
Canis familiaris [22] = experiment: Effect on ischemic arrhythmias was studied in dogs, by glass bead method. 10 mg/kg was administered perorally and percent sinus beats after compound administration, was reported.; assay type: functional, Canis lupus familiaris; conditions: route oral; summary of the method: as §1
Mus musculus [23] = experiment: Compound was evaluated for ventricular extrasystole activity, 3 min before aconitine infusion, at a dose of 30 mg/kg, intravenously administered in mice; S=significant antiarrhythmic effect; assay type: functional, organism-based; parameters: dose 30 mg/kg; conditions: Heart; summary of the method: as §2
Mus musculus [24] = experiment: Compound was evaluated for ventricular extrasystole, 3 min before aconitine infusion, at a dose of 3 mg/kg, intravenously administered in mice; S=significant antiarrhythmic effect; conditions: Heart
Mus musculus [25] = experiment: Compound was evaluated for ventricular extrasystole activity, 30 min before aconitine infusion, at a dose of 10 mg/kg, perorally administered in mice; S=significant antiarrhythmic effect; conditions: Heart

SMILES | Sinus beats (Canis familiaris [1]) [%] | Activity (Mus musculus [2]) | Activity (Mus musculus [4]) | LD50 [5] [mg/kg] | Decrease (Cavia porcellus) [%] | pA2 [6] | Sinus beats (Canis familiaris [8]) [%] | pA2 [9] | Activity (Mus musculus [16]) | Activity (Mus musculus [18]) | Activity (Mus musculus [20]) | also measured
C=C(c1c(C)ccc(Cl)c1OCC(O)CNC(C)(C)C)n1ccnc1 (configuration not stated) | 11.7 | Anti-arrhythmic | Anti-arrhythmic | 29.5 | 49.8 | 5.04 | 59.1 | 5.77 |  |  |  | Duration (Canis familiaris [3]): 30 min; Activity (Mus musculus [7]): Anti-arrhythmic; Activity (Mus musculus [10]): Anti-arrhythmic
C=C[C@H]1CN2CC[C@H]1C[C@@H]2[C@@H](O)c1ccnc2ccc(OC)cc12 [QUINIDINE] |  |  |  |  | 26.4 |  |  |  | Anti-arrhythmic | Anti-arrhythmic |  | Sinus beats (Canis familiaris [11]): 4.2%; Activity (Mus musculus [12]): Anti-arrhythmic; Sinus beats (Canis familiaris [13]): 14.1%; Sinus beats (Canis familiaris [14]): 58.3%; Activity (Mus musculus [15]): Anti-arrhythmic; Sinus beats (Canis familiaris [17]): 74.1%
C=C(c1c(Cl)ccc(Cl)c1OCC(O)CNCC(C)C)n1ccnc1 (configuration not stated) | 6.5 | Anti-arrhythmic |  |  | 34.9 | 4.89 | 94.5 | 5.81 |  |  | Anti-arrhythmic | Activity (Mus musculus [19]): Anti-arrhythmic; Duration (Canis familiaris [3]): 60 min and 180 min; Sinus beats (Canis familiaris [21]): 9.9%; Activity (Mus musculus [7]): Anti-arrhythmic; Sinus beats (Canis familiaris [22]): 44.8%
CC(C)N(CCC(C(N)=O)(c1ccccc1)c1ccccn1)C(C)C (configuration not stated) [DISOPYRAMIDE] |  |  |  | 30 | 15.7 |  |  |  | Anti-arrhythmic | Anti-arrhythmic |  | Sinus beats (Canis familiaris [11]): 10.1%; Activity (Mus musculus [12]): Anti-arrhythmic; Sinus beats (Canis familiaris [13]): 22.4%; Sinus beats (Canis familiaris [14]): 66.2%; Activity (Mus musculus [15]): Anti-arrhythmic; Sinus beats (Canis familiaris [17]): 88.4%
C=C(c1c(C)c(C)cc(Cl)c1OCC(O)CNC(C)C)n1ccnc1 (configuration not stated) |  |  |  | 15.5 | 29.8 | 5.04 |  | 5.96 | Anti-arrhythmic | Anti-arrhythmic | Anti-arrhythmic | Activity (Mus musculus [19]): Anti-arrhythmic
C=C(c1c(C)ccc(Cl)c1OCC(O)CNC(C)C)n1ccnc1 (configuration not stated) |  |  |  |  |  | 5.67 |  | 5.55 | Anti-arrhythmic |  | Anti-arrhythmic | Activity (Mus musculus [23]): Anti-arrhythmic
C=C(c1ccc(Cl)c(Cl)c1OCC(O)CNC(C)C)n1ccnc1 (configuration not stated) |  |  | Anti-arrhythmic |  |  | 4.52 |  | 4.9 |  |  |  | Activity (Mus musculus [24]): Anti-arrhythmic
C=C(c1cc(Cl)ccc1OCC(O)CNC(C)(C)C)n1cccn1 (configuration not stated) | 1.8 |  | Anti-arrhythmic | 32.5 | 45.7 | 6.9 | 14.3 | 6.99 |  |  |  | Activity (Mus musculus [25]): Anti-arrhythmic
C=C(c1c(Cl)ccc(Cl)c1OCC(O)CNC(C)C)n1ccnc1 (configuration not stated) | 5.8 | Anti-arrhythmic | Anti-arrhythmic |  | 45.7 | 4.86 | 88.9 | 5.29 |  |  |  | Sinus beats (Canis familiaris [21]): 9.3%; Sinus beats (Canis familiaris [22]): 69.3%; Activity (Mus musculus [24]): Anti-arrhythmic
